Source: paper PMC2597202 (Structure (London, England : 1993), 2008)
Entries after “also recorded” stand apart in the source; their conditions may differ.

Assays:
[1] = molecular target: gp120 core bound to the 17b antibody; assay: Thermodynamic cycle by isothermal titration calorimetry, gp120 core bound to 17b; type: binding, HIV-1
gp120 core-17b complex = assay: BIAcore analysis; type: binding, HIV-1; conditions: data not shown
[2] = system: viruses with the w.t. YU2 envelope glycoproteins; assay: Inhibition of infection of Cf2Th-CD4/CCR5 cells, w.t. YU2 virus; type: cell-based, HIV-1; conditions: for IC50: read-out: 50% inhibitory concentration (IC50), Cf2Th-CD4/CCR5 cells, w.t. YU2 envelope glycoproteins
How it was run: (§1)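 Cf2Th-CD4/CCR5 cells were seeded at 6×10^3/well 24 h ahead. Luciferase viruses bearing YU2 Env (w.t. or S375A) or control A-MLV Env were premixed with test compound (1 to 100 μM) for 30 min at 37°C, then added to the cells for 48 h at 37°C. Luciferase was read after freeze-thaw lysis. Infection was expressed relative to no compound. IC50 is the mean ± SD of five independent experiments, each run in triplicate.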

[3] = system: Viruses with the S375A envelope glycoproteins; assay: Inhibition of infection of Cf2Th-CD4/CCR5 cells, S375A virus; type: cell-based, HIV-1
How it was run: as §1

[4] = system: recombinant HIV-1 with the wild-type HIV-1YU2 envelope glycoproteins; assay: Enhancement of infection of CD4-negative Cf2Th-CCR5 cells, w.t. YU2 virus; type: cell-based
[5] = system: viruses containing a chimeric HIV-1 envelope glycoprotein (HX(YU2 V3)); assay: Enhancement of infection of Cf2Th-CCR5 cells, HX; type: cell-based
[6] = system: viruses with the S375W mutant envelope glycoproteins; assay: Enhancement of infection of Cf2Th-CCR5 cells, S375W virus; type: cell-based, HIV-1
[7] = system: viruses with the S375A change; assay: Enhancement of infection of Cf2Th-CCR5 cells, S375A virus; type: cell-based, HIV-1; conditions: S375A envelope glycoproteins, compared with w.t.
D368A mutant viruses = assay: Enhancement of infection of Cf2Th-CCR5 cells, D368A virus; type: cell-based, HIV-1; conditions: CD4−CCR5+ target cells; D368A envelope glycoproteins
[8] = system: viruses with Glu 429 replaced with a lysine residue; assay: Enhancement of infection of Cf2Th-CCR5 cells, Glu 429 to lysine virus; type: cell-based, HIV-1; conditions: Glu 429 replaced with lysine
[9] = system: viruses with an alanine residue substituted for Glu 429; assay: Enhancement of infection of Cf2Th-CCR5 cells, Glu 429 to alanine virus; type: cell-based, HIV-1; conditions: Glu 429 replaced with alanine
[10] = system: viruses with the KB9 envelope glycoproteins; assay: Entry into CD4-negative Cf2Th-CXCR4 cells, KB9 virus; type: cell-based, HIV-1; conditions: data not shown
[11] = system: envelope glycoproteins of the laboratory-adapted CXCR4-using (X4) HIV-1 isolate, HXBc2; assay: Entry into CD4-negative Cf2Th-CXCR4 cells, HXBc2 virus; type: cell-based; conditions: data not shown
HXBc2 gp120 = HXBc2 gp120 (Human immunodeficiency virus type 1 group M subtype B, UniProt P04578); assay: Direct binding of 3H-labeled NBD-556, HXBc2 gp120; parameters: species or system HIV-1
[12] = system: YU2, HXBc2 and HX(YU2 V3) gp120 glycoproteins; assay: Direct binding of 3H-labeled BMS-806 to gp120 variants; parameters: species or system HIV-1; conditions: all three gp120 glycoproteins

SMILES | Kd ([1]; gp120 core bound to the 17b antibody, isothermal titration calorimetry) [µM] | increase in affinity for the gp120 core bound to the 17b antibody ([1]; versus gp120 core alone) | Kd (gp120 core-17b complex) [µM] | IC50 [2] [µM] | IC50 [3] [µM] | enhancement of HIV-1 entry/infection of CCR5+ cells (in words) [4] | enhancement of infection (in words) [5] | enhancement of infection (in words) [6] | enhancement of infection (in words) [7] | enhancement of infectivity (in words) (D368A mutant viruses) | activation of infection (in words) [8] | virus-enhancing activity (in words) [9] | enhancement of entry (in words) [10] | enhancement of entry (in words) [11] | direct binding of 3H-labeled NBD-556 (in words) (HXBc2 gp120) | inhibition of HIV-1YU2 infection of cells expressing CD4 and CCR5 (in words) ([2]; specificity versus A-MLV envelope glycoproteins) | direct binding of 3H-labeled BMS-806 (in words) [12]
CC1(C)CC(NC(=O)C(=O)Nc2ccc(Cl)cc2)CC(C)(C)N1 [NBD-556] | 1.5 | approximately 25 fold | 6.6 | 100 | 10 to 20 | significant enhancement | dramatically enhanced infection | not enhanced | greater enhancement | enhanced | eliminated the activation of infection | less disruptive | did not enhance | not functionally enhanced | only moderately |  | 
CC1(C)CC(NC(=O)C(=O)Nc2ccc(Br)cc2)CC(C)(C)N1 [NBD-557] |  |  |  |  |  | comparably to NBD-556 |  | did not activate the entry |  | not enhanced | eliminated the activation of infection | significantly diminished |  |  |  |  | 
CC1(C)CC(NC(=O)C(=O)Nc2ccc(Cl)c(F)c2)CC(C)(C)N1 [JRC-II-191] |  |  |  | 54 | 10 to 20 | most potent stimulation of HIV-1 infection; also recorded: activated HIV-1 infection |  | did not activate the entry |  | enhanced | eliminated the activation of infection | significantly diminished |  |  |  | specifically inhibited | 
COc1ccnc2[nH]cc(C(=O)C(=O)N3CCN(C(=O)c4ccccc4)C[C@H]3C)c12 [BMS-806] |  |  |  |  |  |  |  |  |  |  |  |  |  |  |  |  | similarly
